Experimental data reported in ChEMBL document CHEMBL1156509, “Survival in the presence of antifungals: genome-wide expression profiling of Aspergillus niger in response to sublethal concentrations of caspofungin and fenpropimorph” (2007).
Active and inactive are the calls of the source.

How the values were obtained:
Aspergillus niger [1] = test: Induction of GFP tagged PagsA-H2B expression in Aspergillus niger RD6.47 at 104.2 ug/mL by fluorescence microscopy; format: functional, organism-based
Procedure, shortened: (§1)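 agsA promoter-GFP reporters, cytoplasmic (JvD1.1) or nuclear H2B-targeted (RD6.47). Germlings pre-grown 6 h at 37 °C in 2× CM, exposed 3 h at 30 °C to seven 2-fold dilutions. GFP levels were scored by fluorescence microscopy as 0 (basal), 1 (intermediate) or 2 (high). Controls: gpdA-H2B-GFP strain MA26.1 (positive), N402 (negative).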

Aspergillus niger [2] = test: Induction of GFP tagged PagsA expression in Aspergillus niger JvD1.1 at 104.2 ug/mL by fluorescence microscopy; format: functional, organism-based; procedure, shortened: as §1
Aspergillus niger [3] = test: Antifungal activity against Aspergillus niger JvD1.1 at 104.2 ug/mL by microtiter plate; format: functional, organism-based
Procedure, shortened: (§2)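 Reporter conidia (2×10^4 per well) were pre-grown 6 h at 37 °C in 2× CM in glass-bottom plates. An equal volume of a 2-fold dilution series (seven concentrations) was added, then 3 h at 30 °C. Medium was discarded and adherent germlings imaged. Growth inhibition was scored 0/1/2 from hyphal length.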

Aspergillus niger [4] = test: Antifungal activity against Aspergillus niger RD6.47 at 104.2 ug/mL by microtiter plate; format: functional, organism-based; procedure, shortened: as §2
Aspergillus niger [5] = test: Effect on morphological changes in Aspergillus niger RD6.47 assessed as tip swelling; format: functional, organism-based
Aspergillus niger [6] = test: Effect on morphological changes in Aspergillus niger N402 germlings assessed as germ tube elongation and branching at 0.9 ug/mL after 5 hrs; format: functional, organism-based
Procedure, shortened: (§3)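 Compound or water control was added, then 1 h more at 37 °C. Adherent germlings were scored by microscopy, at least 50 per sample, as branched or unbranched. Branching index = branched/total germlings.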

Aspergillus niger [7] = test: Effect on morphological changes in Aspergillus niger N402 germlings assessed as increase in germ tube; format: functional, organism-based
Procedure, shortened: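 Bioreactor: 5×10^9 N402 conidia in 5 l fermentation medium, pH 3 controlled, 37 °C, 250 rpm. Compound in water (or water alone) added at 5 h, then 1 h further cultivation. At least 200 germlings per run were counted for germ tubes per germling and subapical branches. Mean ± S.D. from two independent runs.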

Aspergillus niger [8] = test: Induction of GFP tagged PagsA expression in Aspergillus niger JvD1.1 by fluorescence microscopy; format: functional, organism-based
Procedure, shortened: (§4)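 Conidia of the agsA-promoter GFP reporters (2×10^4 per well, 2× CM) germinated 6 h at 37 °C, then were exposed 3 h at 30 °C to seven 2-fold serial dilutions. GFP in adherent germlings was read by fluorescence microscopy and scored 0 (basal), 1 (intermediate) or 2 (high). Positive control was a PgpdA-H2B-GFP strain; N402 was the negative control.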

Aspergillus niger [9] = test: Induction of gfaA gene expression in Aspergillus niger by microarray analysis relative to control; format: functional
Procedure, shortened: (§5)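 A. niger N402 conidia (5×10^9) grown in 5 L fermentation medium in a bioreactor at 37 °C, pH 3, 250 rpm. Drug in distilled H2O or H2O alone added at 5 h; mycelium harvested by filtration 1 h later and frozen in liquid nitrogen. cRNA hybridized to Affymetrix A. niger GeneChips, two independent bioreactor runs per condition; normalized, ≥1.5-fold change at p 0.05 cutoff.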

Aspergillus niger [10] = test: Effect on morphological changes in Aspergillus niger N402 germlings assessed as germ tube elongation and branching at 5 ug/mL after 5 hrs; format: functional, organism-based; procedure, shortened: as §3
Aspergillus niger [11] = test: Upregulation of Rho2-GTPase gene expression in Aspergillus niger relative to control; format: functional, organism-based
Procedure, shortened: (§6)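 N402 conidia (5×10^9) were grown in 5 l fermentation medium, pH 3, 37 °C, 250 rpm in a bioreactor. After 5 h compound was added (water for controls); mycelium was harvested 1 h later. RNA was hybridized to A. niger Affymetrix GeneChips from two independent bioreactor runs. Genes with ≥1.5-fold change at p < 0.05 after normalization were counted as differentially expressed.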

Aspergillus niger [12] = test: Induction of dfgC gene expression in Aspergillus niger by microarray analysis relative to control; format: functional; procedure, shortened: as §5
Aspergillus niger [13] = test: Induction of crhC gene expression in Aspergillus niger by microarray analysis relative to control; format: functional; procedure, shortened: as §5
Aspergillus niger [14] = test: Induction of srgA gene expression in Aspergillus niger by microarray analysis relative to control; format: functional; procedure, shortened: as §5
Aspergillus niger [15] = test: Effect on increase sub apical branching in Aspergillus niger N402 germlings assessed as branching index at 5 ng/mL after 5 hrs; format: functional
Procedure, shortened: (§7)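 N402 conidia (5×10^5) were germinated 5 h at 37 °C on coverslips in 5 ml liquid MM plus 0.003% yeast extract. Compound was added (water for controls) and culture continued 1 h at 37 °C. At least 50 adherent germlings were scored microscopically as branched or unbranched; branching index = branched/(branched + unbranched).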

Aspergillus niger [16] = test: Antifungal activity against Aspergillus niger JvD1.1 at 25.6 ug/mL by microtiter plate; format: functional, organism-based
Procedure, shortened: (§8)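 Reporter germlings (cytoplasmic PagsA-GFP JvD1.1 or nuclear PagsA-H2B-GFP RD6.47), 2×10^4 conidia per well in 2× CM, pre-grown 6 h at 37 °C. A 2-fold dilution series (seven concentrations) was then added and plates were held 3 h at 30 °C. Adherent germlings were imaged, and growth inhibition was scored 0/1/2 from hyphal length.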

Aspergillus niger [17] = test: Induction of agsA expression in Aspergillus niger N402 germlings; format: functional, organism-based
Procedure, shortened: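 RNA from 1 h-treated N402 bioreactor germlings (5 h pre-growth, FM pH 3, 37 °C) was hybridised to A. niger Affymetrix arrays, biological duplicate. Data were normalised; differential expression was taken as at least 1.5-fold change with p cutoff 0.05. Northern blots on the same RNA were used for validation.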

Aspergillus niger [18] = test: Induction of pgmB gene expression in Aspergillus niger by microarray analysis relative to control; format: functional; procedure, shortened: as §5
Aspergillus niger [19] = test: Induction of GFP tagged PagsA expression in Aspergillus niger JvD1.1 at 25.6 ug/mL by fluorescence microscopy; format: functional, organism-based; procedure, shortened: as §4
Aspergillus niger [20] = test: Induction of hocA gene expression in Aspergillus niger by microarray analysis relative to control; format: functional; procedure, shortened: as §5
Aspergillus niger [21] = test: Effect on morphological changes in Aspergillus niger N402 germlings assessed as tip swelling at 0.9 ug/mL after 5 hrs; format: functional, organism-based
Aspergillus niger [22] = test: Effect on morphological changes in Aspergillus niger JvD1.1 assessed as tip swelling; format: functional, organism-based
Aspergillus niger [23] = test: Induction of GFP tagged PagsA-H2B expression in Aspergillus niger RD6.47 at 25.6 ug/mL by fluorescence microscopy; format: functional, organism-based; procedure, shortened: as §4
Aspergillus niger [24] = test: Antifungal activity against Aspergillus niger RD6.47 at 25.6 ug/mL by microtiter plate; format: functional, organism-based; procedure, shortened: as §8
Aspergillus niger [25] = test: Effect on morphological changes in Aspergillus niger N402 germlings assessed as branching index at 50 ng/mL; format: functional; procedure, shortened: as §7
Aspergillus niger [26] = test: Antifungal activity against Aspergillus niger JvD1.1 by microtiter plate; format: functional, organism-based; procedure, shortened: as §8
Aspergillus niger [27] = test: Induction of mkkA gene expression in Aspergillus niger by microarray analysis relative to control; format: functional; procedure, shortened: as §5
Aspergillus niger [28] = test: Induction of agtA gene expression in Aspergillus niger by microarray analysis relative to control; format: functional; procedure, shortened: as §5
Aspergillus niger [29] = test: Induction of GFP tagged PagsA-H2B expression in Aspergillus niger RD6.47 by fluorescence microscopy; format: functional, organism-based; procedure, shortened: as §4
Aspergillus niger [30] = test: Induction of lplB gene expression in Aspergillus niger by microarray analysis relative to control; format: functional; procedure, shortened: as §5
Aspergillus niger [31] = test: Induction of dppA gene expression in Aspergillus niger by microarray analysis relative to control; format: functional; procedure, shortened: as §5
Aspergillus niger [32] = test: Induction of rhoB gene expression in Aspergillus niger by microarray analysis relative to control; format: functional; procedure, shortened: as §5
Aspergillus niger [33] = test: Upregulation of agtA gene expression in Aspergillus niger relative to control; format: functional, organism-based; procedure, shortened: as §6
Aspergillus niger [34] = test: Effect on morphological changes in Aspergillus niger N402 germlings assessed as tip swelling at 5 ng/mL after 5 hrs; format: functional, organism-based
Aspergillus niger [35] = test: Induction of chsB gene expression in Aspergillus niger by microarray analysis relative to control; format: functional; procedure, shortened: as §5
Aspergillus niger [36] = test: Induction of gfaB gene expression in Aspergillus niger by microarray analysis relative to control; format: functional; procedure, shortened: as §5
Aspergillus niger [37] = test: Effect on morphological changes in Aspergillus niger N402 germlings assessed as tip swelling at 5 ug/mL after 5 hrs; format: functional, organism-based
Aspergillus niger [38] = test: Induction of dpmA gene expression in Aspergillus niger by microarray analysis relative to control; format: functional; procedure, shortened: as §5
Aspergillus niger [39] = test: Induction of gnaA gene expression in Aspergillus niger by microarray analysis relative to control; format: functional; procedure, shortened: as §5
Aspergillus niger [40] = test: Antifungal activity against Aspergillus niger RD6.47 by microtiter plate; format: functional, organism-based; procedure, shortened: as §8
Aspergillus niger [41] = test: Induction of crhB gene expression in Aspergillus niger by microarray analysis relative to control; format: functional; procedure, shortened: as §5
Aspergillus niger [42] = test: Induction of ugpA gene expression in Aspergillus niger by microarray analysis relative to control; format: functional; procedure, shortened: as §5
Aspergillus niger [43] = test: Induction of bgtB gene expression in Aspergillus niger by microarray analysis relative to control; format: functional; procedure, shortened: as §5
Aspergillus niger [44] = test: Effect on morphological changes in Aspergillus niger N402 germlings assessed as germ tube elongation and branching at 5 ng/mL after 5 hrs; format: functional, organism-based; procedure, shortened: as §3
Aspergillus niger [45] = test: Induction of gelA gene expression in Aspergillus niger by microarray analysis relative to control; format: functional; procedure, shortened: as §5
Aspergillus niger [46] = test: Induction of rapA gene expression in Aspergillus niger by microarray analysis relative to control; format: functional; procedure, shortened: as §5

CN(C/C=C/C#CC(C)(C)C)Cc1cccc2ccccc12
Activity (Aspergillus niger [1]): Active | Activity (Aspergillus niger [2]): Active

Cc1cc(C2CC2)nc(Nc2ccccc2)n1
Activity (Aspergillus niger [1]): Active | Activity (Aspergillus niger [2]): Active

CCCCNC(=O)n1c(NC(=O)OC)nc2ccccc21
Activity (Aspergillus niger [1]): inactive | Activity (Aspergillus niger [2]): inactive | Activity (Aspergillus niger [3]): Active | Activity (Aspergillus niger [4]): Active

CC[C@H](C)C[C@H](C)CCCCCCCCC(=O)N[C@H]1C[C@@H](O)[C@@H](NCCN)NC(=O)[C@@H]2[C@@H](O)CCN2C(=O)[C@H]([C@H](O)CCN)NC(=O)[C@H]([C@H](O)[C@@H](O)c2ccc(O)cc2)NC(=O)[C@@H]2C[C@@H](O)CN2C(=O)[C@H]([C@@H](C)O)NC1=O [CASPOFUNGIN]
Activity (Aspergillus niger [5]): Active | Activity (Aspergillus niger [6]): Active | Activity (Aspergillus niger [7]): Active | Activity (Aspergillus niger [8]): Active | fold change (FC) (Aspergillus niger [9]): 2.32 | Activity (Aspergillus niger [10]): Active | Activity (Aspergillus niger [11]): Active | fold change (FC) (Aspergillus niger [12]): 2.4 | fold change (FC) (Aspergillus niger [13]): 2.03 | fold change (FC) (Aspergillus niger [14]): 2.51 | Activity (Aspergillus niger [15]): 34.5% | Activity (Aspergillus niger [16]): Active | Activity (Aspergillus niger [17]): Active | fold change (FC) (Aspergillus niger [18]): 1.95 | Activity (Aspergillus niger [19]): Active | fold change (FC) (Aspergillus niger [20]): 2.03 | Activity (Aspergillus niger [21]): Active | Activity (Aspergillus niger [22]): Active | Activity (Aspergillus niger [23]): Active | Activity (Aspergillus niger [24]): Active | Activity (Aspergillus niger [25]): 43.7% | Activity (Aspergillus niger [26]): Active | fold change (FC) (Aspergillus niger [27]): 2.03 | fold change (FC) (Aspergillus niger [28]): 2.1 | Activity (Aspergillus niger [29]): Active | fold change (FC) (Aspergillus niger [30]): 1.77 | fold change (FC) (Aspergillus niger [31]): 2.62 | fold change (FC) (Aspergillus niger [32]): 2.32 | Activity (Aspergillus niger [33]): Active | Activity (Aspergillus niger [34]): Active | fold change (FC) (Aspergillus niger [35]): 3.08 | fold change (FC) (Aspergillus niger [36]): 7.98 | Activity (Aspergillus niger [37]): Active | fold change (FC) (Aspergillus niger [38]): 1.85 | fold change (FC) (Aspergillus niger [39]): 3.18 | Activity (Aspergillus niger [40]): Active | fold change (FC) (Aspergillus niger [41]): 2.58 | fold change (FC) (Aspergillus niger [42]): 1.64 | fold change (FC) (Aspergillus niger [43]): 1.77 | Activity (Aspergillus niger [44]): Active | fold change (FC) (Aspergillus niger [45]): 3.05 | fold change (FC) (Aspergillus niger [46]): 2.16

N#Cc1c[nH]cc1-c1cccc2c1OC(F)(F)O2
Activity (Aspergillus niger [1]): Active | Activity (Aspergillus niger [2]): Active | Activity (Aspergillus niger [3]): Active | Activity (Aspergillus niger [4]): Active

Fc1ccc([C@]2(Cn3cncn3)O[C@H]2c2ccccc2Cl)cc1
Activity (Aspergillus niger [1]): inactive | Activity (Aspergillus niger [2]): inactive | Activity (Aspergillus niger [3]): inactive | Activity (Aspergillus niger [4]): inactive
